Source: ChEMBL document CHEMBL2321684, “Novel hybrids of optically active ring-opened 3-n-butylphthalide derivative and isosorbide as potential anti-ischemic stroke agents” (J Med Chem, 2013)
≈ marks a conversion by molar mass, not a printed value. Calls of active or inactive are those of the source. No cut-off for these calls is given here.

Columns and labels:
Rattus norvegicus [1] = assay: (§1) Antiischemic activity in Sprague-Dawley rat assessed as reduction in middle cerebral artery occlusion-induced inflammatory infiltrates in brain at 340 mg/kg administered via gavage for 7 days prior to middle cerebral artery occlusion-challenge measured after 24 hrs by microscopic analysis; type: functional, organism-based; design: dose 340 mg/kg
Procedure, shortened: (§2)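 Male SD rats (280−320 g), n = 12 per group, dosed by gavage daily for 7 days in 0.5% CMC-Na vehicle. Sham animals received vehicle only. Two hours after the last dose, rats were anesthetized with chloral hydrate (300 mg/kg ip) and given MCAO for 2 h, then reperfused. Body temperature was held at 37 °C. All endpoints were read at 24 h post reperfusion.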

Rattus norvegicus [2] = assay: Antiischemic activity in Sprague-Dawley rat assessed as reduction in middle cerebral artery occlusion-induced abnormal changes in brain at 80 mg/kg administered via gavage for 7 days prior to middle cerebral artery occlusion-challenge measured after 24 hrs by microscopic analysis; type: functional, organism-based; design: dose 80 mg/kg; procedure, shortened: as §2
Rattus norvegicus [3] = assay: Antiischemic activity in Sprague-Dawley rat assessed as reduction in middle cerebral artery occlusion-induced necrosis in neurons at 340 mg/kg administered via gavage for 7 days prior to middle cerebral artery occlusion-challenge measured after 24 hrs by microscopic analysis; type: functional, organism-based; design: dose 340 mg/kg; procedure, shortened: as §2
Rattus norvegicus [4] = assay: as §1, with “infarct size” for “inflammatory infiltrates”, “triphenyltetrazolium chloride assay relative to control” for “microscopic analysis”; type: functional, organism-based; design: dose 340 mg/kg; procedure, shortened: as §2
Rattus norvegicus [5] = assay: Antiischemic activity in Sprague-Dawley rat assessed as reduction in middle cerebral artery occlusion-induced neurological deficit scores at 340 mg/kg administered via gavage for 7 days prior to middle cerebral artery occlusion-challenge measured after 24 hrs relative to control; type: functional, organism-based; design: dose 340 mg/kg; procedure, shortened: as §2
Rattus norvegicus [6] = assay: Antiischemic activity in Sprague-Dawley rat assessed as reduction in middle cerebral artery occlusion-induced neurological deficit scores at 80 mg/kg administered via gavage for 7 days prior to middle cerebral artery occlusion-challenge measured after 24 hrs relative to control; type: functional, organism-based; design: dose 80 mg/kg; procedure, shortened: as §2
[7] = Plasma concentration in ICR mouse at 680 mg/kg, po after 4 hrs by HPLC analysis; type: ADME, organism-based; design: dose 680 mg/kg, route oral
Procedure, shortened: (§3)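 Male ICR mice (30−35 g), n = 6 per time point, were given a single 680 mg/kg gavage dose and sacrificed at 0.5, 1, 2, 4 and 8 h. Brains were rinsed, weighed and homogenized in 3 volumes of saline. Plasma and homogenate were precipitated with 3 volumes of acetonitrile.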

[8] = Plasma concentration in ICR mouse at 680 mg/kg, po after 2 hrs by HPLC analysis; type: ADME, organism-based; design: dose 680 mg/kg, route oral; procedure, shortened: as §3
[9] = Plasma concentration in ICR mouse at 680 mg/kg, po after 0.5 hrs by HPLC analysis; type: ADME, organism-based; design: dose 680 mg/kg, route oral; procedure, shortened: as §3
[10] = Biodistribution in ICR mouse brain at 680 mg/kg, po after 8 hrs by HPLC analysis; type: ADME, organism-based; design: dose 680 mg/kg, route oral; settings: read-out: Drug uptake; procedure, shortened: as §3
[11] = Biodistribution in ICR mouse brain at 680 mg/kg, po after 2 hrs by HPLC analysis; type: ADME, organism-based; design: dose 680 mg/kg, route oral; settings: read-out: Drug uptake; procedure, shortened: as §3
[12] = Biodistribution in ICR mouse brain at 680 mg/kg, po after 0.5 hrs by HPLC analysis; type: ADME, organism-based; design: dose 680 mg/kg, route oral; settings: read-out: Drug uptake; procedure, shortened: as §3
[13] = Biodistribution in ICR mouse brain at 680 mg/kg, po after 1 hr by HPLC analysis; type: ADME, organism-based; design: dose 680 mg/kg, route oral; settings: read-out: Drug uptake; procedure, shortened: as §3
[14] = Aqueous solubility of the compound after 5 hrs by UV-spectrophotometric analysis; type: physicochemical; settings: water
Rattus norvegicus [15] = assay: Antithrombotic activity in Sprague-Dawley rat assessed as reduction in arteriovenous shunt-induced dry thrombus weight at 340 mg/kg, administered via gavage for 7 days prior to arteriovenous shunt-challenge measured up to 15 mins relative to control; type: functional, organism-based; design: dose 340 mg/kg
Procedure, shortened: (§4)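 Male SD rats (250−280 g), n = 12 per group, dosed by gavage daily for 7 days in 0.5% CMC-Na. Two hours after the last dose, rats were anesthetized with chloral hydrate (300 mg/kg ip). A saline-filled 14 cm polyethylene catheter holding a 6 cm silk thread linked the left jugular vein and right carotid artery for 15 min. The thrombus was then weighed wet and dry. Results are mean ± SD, analysed by ANOVA/Tukey.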

Rattus norvegicus [16] = assay: Antithrombotic activity in Sprague-Dawley rat assessed as reduction in arteriovenous shunt-induced wet thrombus weight at 340 mg/kg, administered via gavage for 7 days prior to arteriovenous shunt-challenge measured up to 15 mins relative to control; type: functional, organism-based; design: dose 340 mg/kg; procedure, shortened: as §4
Mus musculus [17] = assay: Antithrombotic activity in Swiss ICR mouse assessed as inhibition of collagen/adrenaline-induced acute systemic vascular thromboembolism at 680 mg/kg, po administered for 7 days prior to collagen/adrenaline-challenge measured up to 15 mins relative to control; type: functional, organism-based; design: dose 680 mg/kg
Procedure, shortened: (§5)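 Male Swiss ICR mice (30−35 g), n = 15 per group, dosed by gavage daily for 7 days in DMSO vehicle. Two hours after the last dose, mice received collagen (0.21 mg/kg) plus adrenaline (44.5 μg/kg) iv. Survival was monitored for 15 min and reported as % surviving.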

Mus musculus [18] = assay: Antithrombotic activity in Swiss ICR mouse assessed as inhibition of collagen/adrenaline-induced acute systemic vascular thromboembolism at 160 mg/kg, po administered for 7 days prior to collagen/adrenaline-challenge measured up to 15 mins relative to control; type: functional, organism-based; design: dose 160 mg/kg; procedure, shortened: as §5
[19] = Stability in artificial intestinal juice assessed as compound remaining at pH 6.8 after 4 hr by HPLC analysis; type: physicochemical; settings: simulated gi fluid, pH 6.8, 4 h
[20] = Stability in artificial intestinal juice assessed as compound remaining at pH 6.8 after 8 hr by HPLC analysis; type: physicochemical; settings: simulated gi fluid, pH 6.8, 8 h
[21] = Stability in artificial intestinal juice assessed as compound remaining at pH 6.8 after 2 hr by HPLC analysis; type: physicochemical; settings: simulated gi fluid, pH 6.8, 2 h
[22] = Stability in artificial intestinal juice assessed as compound remaining at pH 6.8 measured immediately by HPLC analysis; type: physicochemical; settings: simulated gi fluid
[23] = Stability in artificial gastric juice assessed as compound remaining at pH 1.5 after 4 hr by HPLC analysis; type: physicochemical; settings: simulated gi fluid, pH 1.5, 4 h
[24] = Stability in artificial gastric juice assessed as compound remaining at pH 1.5 after 8 hr by HPLC analysis; type: physicochemical; settings: simulated gi fluid, pH 1.5, 8 h
[25] = Stability in artificial gastric juice assessed as compound remaining at pH 1.5 after 1 hr by HPLC analysis; type: physicochemical; settings: simulated gi fluid, pH 1.5, 1 h
[26] = Stability in artificial gastric juice assessed as compound remaining at pH 1.5 measured immediately by HPLC analysis; type: physicochemical; settings: simulated gi fluid
Platelet = assay: Antiplatelet aggregation activity in rabbit platelets assessed as inhibition of ADP-induced platelet aggregation at 0.1 mM incubated for 5 mins prior to ADP-challenge measured within 5 mins by turbidimetric analysis; type: functional, cell-based; settings: Oryctolagus cuniculus
Procedure, shortened: (§6)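 Rabbit carotid blood was citrated (3.8%, 9:1). PRP was adjusted with PPP to 400−450 × 10⁹ platelets/L. PRP was preincubated with compound or DMSO for 5 min at 37 °C, then aggregation was induced with ADP at 10 μM. Maximum aggregation rate was recorded over 5 min using Born's turbidimetry. Inhibition % was calculated versus vehicle; n = 6, mean ± SD.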

[27] = Antiplatelet aggregation activity in rabbit platelets assessed as inhibition of ADP-induced platelet aggregation at 1 mM incubated for 5 mins prior to ADP-challenge measured within 5 mins by Born's turbidimetric analysis relative to control; type: functional; settings: Oryctolagus cuniculus; procedure, shortened: as §6
[28] = Antiplatelet aggregation activity in rabbit platelets assessed as inhibition of ADP-induced platelet aggregation incubated for 5 mins prior to ADP-challenge measured within 5 mins by Born's turbidimetric analysis; type: functional, cell-based; settings: Oryctolagus cuniculus

concentration at 4 h [7]: 126 ng/mL
concentration at 2 h [8]: 186 ng/mL
concentration at 0.5 h [9]: 320 ng/mL
concentration at 8 h [10]: 16.7 ng/mL
concentration at 2 h [11]: 174 ng/mL
concentration at 0.5 h [12]: 408 ng/mL
concentration at 1 h [13]: 260 ng/mL
solubility at 5 h [14]: 11.2 mg/mL (≈ 13.9 mM)
Stability [19]: 4.89 µM
Stability [20]: 4.92 µM
Stability [21]: 5.04 µM
Stability [22]: 4.97 µM
Stability [23]: 4.79 µM
Stability [24]: 4.96 µM
Stability [25]: 4.89 µM
Stability [26]: 4.92 µM
IC50 [28]: 70 µM
SMILES: CCCC[C@H](OC(=O)CN1CCN(C)CC1)c1ccccc1C(=O)O[C@H]1CO[C@H]2[C@@H]1OC[C@H]2OC(=O)c1ccccc1[C@H](CCCC)OC(=O)CN1CCN(C)CC1
Activity (Rattus norvegicus [1]): Active
Activity (Rattus norvegicus [2]): Active
Activity (Rattus norvegicus [3]): Active
Activity (Rattus norvegicus [4]): Active
Activity (Rattus norvegicus [5]): Active
Activity (Rattus norvegicus [6]): Active
Activity (Rattus norvegicus [15]): Active
Activity (Rattus norvegicus [16]): Active
Activity (Mus musculus [17]): Active
Activity (Mus musculus [18]): Active
inhibition (Platelet): Active
inhibition at 1000 µM [27]: 50.1%
